GAA850 FXN act: increases GAA850 frataxin promoter reporter activity; HEK293 lucGAA850 FXN promoter luciferase reporter, 24 h; percent of 10 µM SAHA response; activation, % at 6 µM; 0.56% of 360,000 active; AID 540364;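 active means activation above the average of all compounds screened plus 3 SD, cutoff fixed separately per campaign, cut at about 7.5% in these data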
Hsp70 activator: switches on Hsp70 transcription. HeLa Hsp70 promoter luciferase reporter, luminescence; scaled: vehicle 0, proteasome-inhibitor control 100%. activation, % at 10 µM. 0.04% of 200,000 active;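 active means activation above the mean across all tested compounds plus 3 SD, cutoff set per campaign, cut at about 5.5% in these data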
TAG inh: triacylglycerol accumulation inhibition; AID 651582; 0.66% of 230,000 active; H9c2 cells, Nile Red lipid (TAG) fluorescence; cells loaded with 200 µM oleic acid; inhibition, % at 12.5 µM;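 active means pattern-corrected inhibition of lipid staining of at least 50% with the nuclear-stain viability signal not falling by more than 50%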
HIF act: HIF pathway transcriptional activation | U2OS HRE-luciferase reporter, luminescence; normalized: DMSO 0%, desferrioxamine 100% | activation, % at 7.5 µM (by protocol) | 0.32% of 300,000 active | AID 1910;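 active means mean activation of at least 10% of the iron chelator positive control signal, with at least half of replicates also reaching 10%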
Rad51 HR inh: blocks human Rad51 in homologous recombination; Q06609; 0.085% of 200,000 active; inhibition, % at 10 µM; hRad51 DNA strand exchange, fluorescence dequenching;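 active means inhibition above 40% at the single screening dose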
Target sequence (Q06609 whole entry, looked up): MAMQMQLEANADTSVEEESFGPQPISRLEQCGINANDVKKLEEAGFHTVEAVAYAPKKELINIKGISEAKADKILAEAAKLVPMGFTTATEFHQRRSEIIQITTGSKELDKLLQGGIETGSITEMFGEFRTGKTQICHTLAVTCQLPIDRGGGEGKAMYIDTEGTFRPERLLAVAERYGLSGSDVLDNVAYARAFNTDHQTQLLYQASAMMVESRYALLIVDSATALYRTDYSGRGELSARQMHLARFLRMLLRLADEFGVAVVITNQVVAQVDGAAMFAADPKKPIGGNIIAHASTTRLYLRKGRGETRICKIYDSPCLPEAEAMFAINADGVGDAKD
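System: human Rad51 nucleoprotein filaments preassembled on unlabelled ssDNA. Reagent: labelled 47-mer dsDNA for strand exchange. Schedule: 30-min compound preincubation and 15-min exchange, both room temperature. Measured by: FRET fluorescence dequenching, excitation 485 nm, emission 520 nm. Read-out: Fluorescence-based percent inhibition, control- and blank-normalised. Benchmarks: plate controls and plate blanks.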
ABHD5 PLIN5 PPI: ABHD5-PLIN5 protein interaction inhibition; Q00G26+Q8WTS1; Split G. princeps luciferase complementation, luminescence, 4 h; inhibition, % at 4 µM; 0.78% of 360,000 active;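 active means inhibition above the mean inhibition across every tested compound plus 3 SD, cut at about 22% in these data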
ABHD5-PLIN5 conf: confirmation of human ABHD5-PLIN5 interaction inhibitors | shares compounds with ABHD5 PLIN5 PPI | biochemical ABHD5-PLIN5 interaction, luminescence | inhibition, % at 4 µM | 67% of 2,200 active; in the data active means inhibition above about 23%
HNF4 split-luc: active in HNF4 split-luciferase counter-screen for ABHD5-PLIN5 inhibitors; shares compounds with ABHD5 PLIN5 PPI; HNF4 dimerization, luminescence, biochemical; inhibition, % at 4 µM; 77% of 2,200 active; AID 651674;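 active means mean inhibition across replicate wells exceeding the computed hit threshold, cut at about 13% in these data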;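 further: light from luciferase halves that rejoin when HNF4 fusion proteins dimerize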
Hits are given with their value; i = inactive; nt = no result given; ! = not confirmed by another sample. Shown are actives, neighbours in structure and some others; about 1.9% of the full set was active somewhere.

SMILES	GAA850 FXN act	Hsp70 activator	TAG inh	HIF act	Rad51 HR inh	ABHD5 PLIN5 PPI	ABHD5-PLIN5 conf	HNF4 split-luc
CCn1c(Cl)c(C=O)s/c1=N\S(=O)(=O)c1ccccc1	i	nt	85	i	i	48	71	105
COC(=O)C(=Cc1ccc(-c2ccsc2C(=O)OC)o1)C(=O)OC	i	nt	i	i	i	23.3	24.0	37.1
COCCS(=O)(=O)N(Cc1ccccc1)[C@H](C(=O)OC)C(C)C	i	nt	i	nt	nt	i	nt	nt
COc1cc(C2Oc3ccccc3C=C2[N+](=O)[O-])cc(OC)c1OC (stereo unspecified)	i	nt	i	nt	i	39.5	94.7	94.3
Cc1cccn2c(=O)nc(SCC(=O)Nc3cccc4ccccc34)nc12	i	nt	i	i	nt	104.2	i	i
O=C(O)c1ccc(/C=C/C(=O)c2ccc3c(c2)OCCCO3)cc1	i	nt	nt	i	nt	49	48	43
Cc1ccc(CNC(=O)CC(C)S(=O)(=O)c2ccc3c(c2)NC(=O)CS3)o1 (stereo unspecified)	i	nt	nt	i	nt	38.1	i	21.9
O=C(NC1CCCCC1)C(c1ccc(-c2ccccc2)cc1)n1c(=O)c(-c2ccco2)nc2ccccc21 (stereo unspecified)	nt	nt	nt	nt	nt	79	71	i
O=C(Nc1nc2ccccc2[nH]1)NC1CCCCC1	i	nt	i	i	nt	101.7	i	i
CC(Sc1nc(N)cc(=O)[nH]1)C(=O)Nc1sc2c(c1C#N)CCCC2 (stereo unspecified)	i	i	i	i	nt	i	nt	nt
CCOC(=O)N1CCc2c(sc(NC(=O)CCS(=O)(=O)c3ccccc3)c2C(N)=O)C1	i	nt	i	i	nt	30	24	37
CC/C(=C(\c1ccccc1)c1ccc(OCCN(C)C)cc1)c1ccccc1	i	nt	i	i	nt	38.2!	72.4	25.8
Cc1occc1C(=O)NNC(=O)C1CCCCC1	i	i	nt	i	i	i	nt	nt
COc1ccc2c(c1)C(c1ccc(N3CCOCC3)cc1)=NNC(c1cccnc1)=N2	i	i	nt	i	i	i	nt	nt
Nc1ccc2oc(-c3ccccc3Cl)cc(=O)c2c1O	i	i	i	i	i	i	nt	nt
O=C(NCC1CCCO1)C(=O)N/N=C/c1cccc(Cl)c1 (stereo unspecified)	i	nt	i	i	nt	i	nt	nt
CN(C)S(=O)(=O)c1cccc(NC(=O)COC(=O)/C=C/c2ccco2)c1	i	i	nt	i	i	25	i	27
CN1CCCC1CCNC1C2CC3CC(C2)CC1C3 (stereo unspecified)	i	i	nt	i	nt	i	nt	nt
N#Cc1c(NCCCO)nc(-c2ccco2)c2c1CCCC2	i	i	i	i	i	35	i	21
CCCNC(=O)Cn1sc2nc(C)cc(C)c2c1=O	i	nt	i	i	i	44.7	29.9	106.6
COc1cccc(CN2CCC2(C)C(=O)Nc2cccc(NS(C)(=O)=O)c2)c1OC (stereo unspecified)	i	nt	i	nt	nt	i	nt	nt
Cc1c(C(=O)NCc2ccc3c(c2)OCCO3)sc(=O)n1Cc1ccccc1F	i	nt	i	nt	nt	i	nt	nt
COc1cc(CNC(C)(C)CO)cc(Br)c1OCc1ccc(Cl)cc1	i	i	nt	i	i	28	i	i
Cc1cc(C)cc(NC(=O)C2CCN(S(=O)(=O)c3ccc4[nH]c(=O)ccc4c3)CC2)c1	i	nt	i	i	nt	i	nt	nt
CC1CCCCN1S(=O)(=O)c1ccc2c(c1)CCN2C(=O)C1CC1 (stereo unspecified)	i	nt	nt	i	nt	i	nt	nt
CCc1nc2c(sc3nc4c(cc32)COC(C)(C)C4)c(=O)n1Cc1ccco1	i	i	i	i	i	28.4	i	35.6
COc1cccc(NC(=O)N(C)C[C@@H]2OCc3cn(nn3)CCCC(=O)N([C@H](C)CO)C[C@H]2C)c1	i	nt	i	nt	nt	i	nt	nt
COc1cccc2sc(N(CCCN(C)C)C(=O)COc3ccc(Cl)cc3)nc12	i	i	i	i	i	29	23	i
CC1=NN(c2cccc(C(=O)O)c2)C(=O)/C1=C\C=C\c1ccco1	i	i	i	i	nt	i	nt	nt
